Bioassay records from PubChem.
D1 allo mod – allosterically modulates the human D1 dopamine receptor; P21728; HEK293 D1, CRE-luciferase, dopamine EC30 potentiation; actives deviate in either direction; B-score at 10 µM; actives 5.9% (n = 58,000);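 active means luminescence count or its row- and column-corrected plate score outside the 99.7% band of the plate's sample wells, on either side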
RORA act – RORA (human) activation; CHO-K1 Gal4-RORA LBD luciferase reporter, luminescence; percent increase over mock-subtracted basal signal; actives 1.5% (n = 65,000); P35398; activation, % at 10 µM; AID 560;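 active means activation above the mean of all tested compounds plus 3 SD, cut at about 49% in these data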;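 further: 0% = DMSO-treated RORA cells and 100% = added signal equal to DMSO minus mock-transfected cells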
SF-1 act – activators of human nuclear receptor SF-1. activation, % at 10 µM. CHO-K1 Gal4-SF-1 LBD luciferase reporter; % increase over DMSO SF-1-specific signal. AID 522. actives 1.9% (n = 65,000). Q13285;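 active means activation above the mean activation of all tested compounds plus 3 SD, cut at about 50% in these data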
Target sequence (Q13285 whole entry, looked up, the tested form may be a part): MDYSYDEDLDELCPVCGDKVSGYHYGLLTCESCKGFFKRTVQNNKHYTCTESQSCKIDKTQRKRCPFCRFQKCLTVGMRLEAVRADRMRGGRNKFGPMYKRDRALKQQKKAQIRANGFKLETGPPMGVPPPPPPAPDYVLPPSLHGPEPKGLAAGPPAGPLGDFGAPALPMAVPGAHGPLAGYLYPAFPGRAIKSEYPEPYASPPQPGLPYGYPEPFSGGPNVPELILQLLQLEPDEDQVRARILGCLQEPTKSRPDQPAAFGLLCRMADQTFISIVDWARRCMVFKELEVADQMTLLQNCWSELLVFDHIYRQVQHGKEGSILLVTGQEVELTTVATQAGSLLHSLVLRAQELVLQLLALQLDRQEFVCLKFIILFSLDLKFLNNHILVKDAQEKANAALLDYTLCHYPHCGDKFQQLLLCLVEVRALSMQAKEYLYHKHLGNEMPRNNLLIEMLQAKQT
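material = CHO-K1 cells with Gal4–hSF-1 LBD chimera plus Gal4-driven luciferase | compound = 10 µM single point, 1% DMSO | incubation = 20 h compound exposure at 37 °C after 1 h cell settling | measured by = SteadyLite luciferase luminescence | evaluation = percent activation relative to DMSO median and mock-transfected background | control set = DMSO negative control and −SF1 background wells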
M1 antag – M1 muscarinic receptor (rat) antagonism. B-score at 10 µM. actives 3.4% (n = 64,000). CHO-M1 cells, Fluo-4 calcium, ACh EC80 antagonist mode; stronger effect = lower value. P08482. AID 628;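 active means calcium fluorescence response, raw or row-and-column corrected B-score, differing from the plate sample mean either way at a set confidence level, mostly lower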
HePTP inhibitor – inhibitors of human HePTP phosphatase; P35236; recombinant HePTP phosphatase activity, OD absorbance; inhibition, % at 20 µM; actives 0.64% (n = 110,000); in the data active means inhibition above about 50%;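 further: plate controls were vehicle for no effect and reference inhibitor for full effect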
M1 agonist – agonists of M1 muscarinic receptor; B-score at 10 µM; actives 3% (n = 64,000); CHO-M1 cells, Fluo-4 calcium fluorescence, agonist mode; stronger effect = higher value;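 active means fluorescence rise, raw or as B-score row- and column-corrected plate score, outside the 99.7% band of its plate's samples, either direction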
D1 PAM confirm – confirmation of human D1 dopamine receptor allosteric modulators | shares compounds with D1 allo mod | HEK293 D1 CRE-luciferase, dopamine EC30 potentiation; stronger effect = higher value | luminescence at 10 µM | actives 88% (n = 2,200);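 active means luminescence in either of two replicates above the same-plate mean plus 3 SD of the low-dose dopamine control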
D1 no dopamine – activates D1 CRE-luciferase signal without dopamine present; luminescence at 10 µM; actives 0.8% (n = 1,900); shares compounds with D1 allo mod; HEK293 D1 CRE-luciferase, luminescence, no dopamine; stronger effect = higher value; in the data active means luminescence above about 3900
Isoprot counter – isoproterenol response counter-screen activity for D1 modulators. shares compounds with D1 allo mod. HEK293 D1 CRE-luciferase, isoproterenol EC30 counter-screen. calls only at 10 µM. actives 63% (n = 2,200);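 active means luminescence in either replicate above plate mean of wells with a partly effective reference agonist dose plus 3 SD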;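 further: isoproterenol raises cAMP through native beta-adrenoceptor Gs so signal bypasses D1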
Numbers without * were called inactive; i = inactive; / = no result given; + = active, no number. This is a sample that favours compounds with a hit; in the whole collection about 8.2% have one here.

SMILES	D1 allo mod	RORA act	SF-1 act	M1 antag	HePTP inhibitor	M1 agonist	D1 PAM confirm	D1 no dopamine	Isoprot counter
CC(=O)Nc1ccc(Oc2cc(C#N)c(C#N)cc2N2CCCCCC2)cc1	4.9*	13	-26	0.12	5	-0.92	8364*	1744	+
N#CCSc1nnc(CNc2cccc(Cl)c2)o1	4*	6	0	0.0063	4	0.016	4760	/	i
Clc1ccc(C2C=C(c3ccccc3)Nc3ncnn32)cc1 (stereo not drawn)	/	/	/	/	10	/	/	/	/
C=CCSc1nnc2n(-c3ccccc3OC)c(=O)c3c4c(sc3n12)CCC4	5.7*	-5	-9	0.031	1	0.33	11688*	1704	i
Cc1cc(C)nc(SCC(=O)N2CCCCC2)n1	2.9*	-17	-8	-0.2	5	-1.4	5424*	1632	i
Brc1ccc(-c2nn3c(-c4ccco4)nnc3s2)o1	4.1*	-2	-2	-0.4	12	0.21	10612*	1476	+
Nc1ccc(-c2nc3ccc(-c4nc5ccccc5o4)cc3[nH]2)cc1	/	33	35	-0.88	6	2.9	/	/	/
COc1ccc(NC(=O)CSc2nc3c(c(=O)n2-c2ccc(F)cc2)SCC3)cc1	1.8	-9	-2	1.2	14	2.2	/	/	/
O=C1NC(=S)S/C1=C/c1ccc(OCc2ccc(F)cc2)c(Br)c1	/	/	/	/	14	/	/	/	/
CCOc1ccc(C(=O)Nc2cccc(-c3nc4cc(Cl)ccc4o3)c2C)cc1Br	/	/	/	/	-12	/	/	/	/
FC(F)(F)c1nnc2ccc(N3CCCCCC3)nn12	3.5*	-14	4	-1.7	6	-0.75	8220*	1432	+
COc1ccccc1NC(=O)C1=C(C)NC2=C(C(=O)CCC2)C1c1ccc(Cl)cc1 (stereo not drawn)	/	/	/	/	-4	/	/	/	/
O=C1c2ccccc2C(Nc2ccc3c(c2)OCO3)N1Cc1ccc2c(c1)OCO2 (stereo not drawn)	4.1*	-25	-10	-0.078	17	1.1	9888*	1436	+
Cn1c(=O)[nH]c(=O)c2c1nc(N1CCCCCC1)n2CCCSc1nc2ccccc2o1	7.3*	-9	-6	-0.38	21	1.3	7696*	1592	+
CCn1cc(C(=O)NCc2ccc3c(c2)OCO3)c(=O)c2cc(S(=O)(=O)N3CCOCC3)ccc21	3.7*	8	-9	-0.11	4	-0.063	10664*	1608	+
CCOc1cc(C2CC(=O)NC(SCC)=C2C#N)ccc1O (stereo not drawn)	4.5*	2	-8	0.67	4	0.28	6316*	1704	i
O=C(O/N=C(/c1ccccc1)c1ccncc1)c1ccc(Cl)cc1Cl	/	/	/	/	7	/	/	/	/
NC(=O)c1c(NC(=O)CSc2nnc(-c3ccco3)n2-c2ccccc2)sc2c1CCC2	4.8*	6	11	-0.024	/	-2	10124*	1620	i
c1cnc(Nc2nc(-c3cccnc3)cs2)nc1	/	/	/	/	2	/	/	/	/
CCCc1cc(C(N)=O)c(NC(=O)c2ccco2)s1	5*	59*	60*	-1.2	9	-0.008	10424*	1588	+
CC(C)Oc1ccc(CC2CC(=O)NC2=O)cc1 (stereo not drawn)	-0.068	-1	6	0.8	2	-0.33	/	/	/
CCn1c(NC(=O)c2cccs2)nc2ccccc21	0.09	31	38	-0.18	0	0.11	/	/	/
CC(=O)NS(=O)(=O)c1ccc(NC(=O)C2CCCCC2)cc1	/	/	/	/	-18	/	/	/	/
Cc1nnsc1-c1nc2ccccc2[nH]1	0.46	17	-5	-0.052	2	-0.34	/	/	/
CCn1c(=O)cc(C(=O)OC)sc1=Nc1ccc(F)c(F)c1	11*	24	-26	-1.1	6	0.43	23240*	1624	+
SMILES	D1 allo mod	RORA act	SF-1 act	M1 antag	HePTP inhibitor	M1 agonist	D1 PAM confirm	D1 no dopamine	Isoprot counter
Nc1nc(NC(=O)c2ccco2)nn1-c1ccccc1	0.015	1	29	0.085	1	0.18	/	/	/
CCCc1nc2oc3c(NCCOCCO)ncnc3c2c2c1COC(C)(C)C2	14*	-12	-15	/	11	/	18640*	/	+
Cc1cc(NC(=O)COC(=O)CCC(=O)c2ccc(F)cc2)no1	1.9	0	-12	0.47	4	-0.96	/	/	/
COC(=O)C1=C(C)NC(=O)CC1c1ccccc1Br (stereo not drawn)	/	/	/	/	5	/	/	/	/
CCSc1nnc(-c2ccc(S(=O)(=O)NCc3cccs3)cc2)o1	0.63	-2	12	0.12	3	0.031	/	/	/
Cc1ccc2nc3c(cc2c1)CN(Cc1ccco1)C(=NCC1CCCO1)S3 (stereo not drawn)	2.4	-1	-37	0.014	11	-0.5	/	/	/
Cc1cc(C)n(-c2nc(NCc3cccnc3)c3c4c(sc3n2)COC(C)(C)C4)n1	3*	-3	-1	-0.75	0	1.1	14976*	1540	+
COc1ccc(S(=O)(=O)N2Cc3ccccc3CC2C(=O)N2CCOCC2)cc1OC (stereo not drawn)	/	-2	-7	/	9	/	/	/	/
Cc1ccc(S(=O)(=O)Nc2cc(C)c(O)c(Sc3nc4ccccc4s3)c2)cc1	/	/	/	/	-4	/	/	/	/
O=C(CSc1nnc(CNc2ccccc2)o1)c1ccc2c(c1)OCCO2	0.061	26	30	0.017	5	-0.031	/	/	/
COc1ccc(CN2C(=O)CCC2(C)C(=O)NCc2cccnc2)c(OC)c1 (stereo not drawn)	-0.37	-17	-16	0.47	6	-0.051	/	/	/
COc1cccc(-c2cc(C(F)(F)F)nc(NCc3ccco3)n2)c1	3*	-18	12	0.75	-3	0.042	7368*	/	+
CCOC(=O)c1cccnc1SCc1cc(=O)n2ccccc2n1	4.4*	-14	-9	-0.2	0	-0.86	10728*	1604	+
COc1ccc(CNC(=O)c2nn3c(c2Cl)NC(c2ccc(C)cc2)CC3C(F)(F)F)cc1 (stereo not drawn)	/	/	/	/	-22	/	/	/	/
CCOC(=O)c1ccc(N2C(=O)C(O)=C(C(C)=O)C2c2ccc(O)c(OC)c2)cc1 (stereo not drawn)	2.5*	20	-3	-0.28	6	-0.066	5200	1280	i
Cc1cc(C(=O)CSc2nnc(Nc3ccccc3)s2)c(C)n1CC1CCCO1 (stereo not drawn)	-0.48	5	10	-0.21	10	-0.31	/	/	/
Cc1cc(NC(=O)c2cc3nc(-c4ccccc4)cc(-c4ccccc4)n3n2)no1	/	/	/	/	1	/	/	/	/
